Out of some 360,000 compounds screened, about 1,400 (0.39%) were called active.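 Rule for the calls: active = pattern-corrected inhibition above about 35%, with an unprinted fluorescence ratio check between 0.5 and 1.5 (limit read from the data, passing the limit was not always enough); inactive = the rest.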 Many of the other results were omitted from the sample, so actives are more common in it than they were.

From PubChem BioAssay AID651999 (Sanford-Burnham Center for Chemical Genomics, 2013) come the findings set out here.

The target of this assay is COP9 signalosome complex subunit 5 (Homo sapiens) (UniProt Q92905). The assay is described as follows: CSN5 deneddylase inhibitors on cullin-RING ligase – biochemical, fluorescence polarization, uHTS, primary screen (AID 651999).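 Note: 0% = enzyme with substrate and 100% = substrate without enzyme.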 As to conditions: Purified CSN, SCF-Nedd8-OG deneddylation, at 12.5 µM, active compounds read high. In a few lines: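 Assay system: HEK293T-derived human Csn5 enzyme; quantity: 0.24 nM enzyme; medium: Tris/NaCl/DTT buffer, pH 7.5; also added: substrate SCFSkp2-Nedd8OG, 10 nM; doses: 12.5 µM compound; schedule: 90 min reaction at room temperature; signal: FP; read-out: % inhibition of substrate cleavage by Csn5; benchmarks: substrate-only high control, full reaction low control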
COP9 signalosome complex subunit 5 (Homo sapiens), sequence (Q92905 whole entry, looked up, one chain of several): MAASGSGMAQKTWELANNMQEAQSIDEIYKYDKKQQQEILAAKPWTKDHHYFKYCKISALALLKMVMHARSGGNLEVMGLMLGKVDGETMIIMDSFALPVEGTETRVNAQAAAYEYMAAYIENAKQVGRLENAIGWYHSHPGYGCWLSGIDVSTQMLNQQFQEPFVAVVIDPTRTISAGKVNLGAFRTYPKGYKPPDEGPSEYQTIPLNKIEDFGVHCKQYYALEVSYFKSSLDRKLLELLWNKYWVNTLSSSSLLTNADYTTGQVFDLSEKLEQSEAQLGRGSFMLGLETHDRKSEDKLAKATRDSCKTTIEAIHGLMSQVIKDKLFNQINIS
In the case of `NC(=S)c1ccc(C(N)=S)o1`, the inhibition – broadly, the relative decrease from the control value, in per cent – is 2.12% (inactive). As for `O=C(Nc1ccc(Br)cc1)c1cc(S(=O)(=O)Nc2ccccn2)ccc1Cl`, the figure is -4.77% (inactive); as for `Cc1cccc(N(C)C(=O)CN2C(=O)COc3ccc(S(=O)(=O)N4CCCCCC4)cc32)c1`, -4.61% (inactive). As for `Cc1cc(NS(=O)(=O)c2ccc(NC(=O)c3cccc(OC(F)F)c3)cc2)nc(C)n1`, the figure is 2.76% (inactive). As to `Cc1ccc(NC(=O)COc2ccc(-n3ccnc3)cc2)cc1Cl`, the inhibition was 0% (inactive). `C=CCN(c1ccc(Cl)cc1)S(=O)(=O)c1cccc(C(=O)OCC(=O)N(C)C)c1`: the inhibition was -4.63% (inactive). To `Cc1ccc(CC2C(=O)N(c3ccc(F)cc3)C(=O)C2C)cc1` (stereo not drawn) belongs -0.88% (inactive); to `CCCNC(=O)C(=O)Nc1cc2c3c(c1)CCC(=O)N3CCC2`, -1.23% (inactive).

For `Cc1ccc(-n2nc3ccc(NC(=O)/C=C/c4ccco4)cc3n2)cc1C`, the inhibition is 62.3% (active). As for `O=S(=O)(Nc1ccc2ccccc2c1)N1CCCCC1`, the figure is -1.67% (inactive). As for `COc1ccccc1NC(=O)CCSc1nnc(-c2ccc(O)cc2)o1`, the figure is -8.49% (inactive). To `C#CCOCCOCCOCCNc1nc(N2CCN(C(=O)C(Cc3ccc(O)cc3)n3cc(C(N)CC(C)C)nn3)CC2)nc(N2CCN(C(=O)C(Cc3ccc(O)cc3)n3cc(C(N)C(C)CC)nn3)CC2)n1` (stereo not drawn) belongs 0.38% (inactive); to `CCOc1ccc(-n2c(SCC(=O)Nc3ccc(OC)cc3)nc3sc4c(c3c2=O)CCN(C)C4)cc1`, 102% (active); to `Nc1nnc2c(C(F)(F)F)nc3ccccc3n12`, 0.57% (inactive). With `CN1CCN(CCCNC(=O)c2ccc(/C=C3\Oc4ccccc4N(Cc4ccc(Cl)cc4)C3=O)cc2)CC1`, the inhibition was 119% (active). As for `COc1cccc(CN(C)CC(=O)Nc2sc3c(c2C#N)CCC3)c1`, the figure is 4.05% (inactive); as for `O=C(CCN1C(=O)c2ccccc2C1=O)NNC(=O)c1ccc(Cl)cc1Cl`, -5.29% (inactive); as for `O=C(Nc1ccc(N2CCN(C(=O)c3cccs3)CC2)cc1)c1cccnc1Cl`, -0.71% (inactive). To `O=C(COC(=O)C1CCCCC1)Nc1ccc([N+](=O)[O-])cc1` belongs -5.15% (inactive); to `Cc1nc([N+](=O)[O-])cn1CC(=O)Nc1ccc2c(c1)OCO2`, -0.35% (inactive); to `Cc1cc(Br)cn2c(Cc3ccsc3)c(-c3ccc(C#N)cc3)nc12`, 77.2% (active). To `Cc1cccc(-c2cnc(C(O)c3cc(C)cc(C)c3)[nH]2)c1` (stereo not drawn) belongs -2.61% (inactive); to `CCCC/C(C)=N/NC(=O)NC1CCCCC1`, -3.54% (inactive).

As for `COC(=O)c1cc(NC(=O)CC2C(=O)NCCN2C(=O)c2ccc(F)cc2)cc(C(=O)OC)c1` (stereo not drawn), the inhibition was 0.24% (inactive). On to `COc1ccc(NS(=O)(=O)c2ccc(C)c(C(=O)N(C)Cc3ccc(OC)cc3OC)c2)cc1`, for which the inhibition was 157% (active). To `CS(=O)(=O)c1ccc(-c2nnn(CC(=O)Nc3ccc4c(c3)OCCO4)n2)cc1` belongs 0.36% (inactive); to `CN(C(=O)COc1nnc(-c2cccs2)c(-c2cccs2)n1)c1ccccc1`, 4.69% (inactive); to `Cc1cc2nc(-c3ccco3)c(Cc3cccc(F)c3)n2c(C)c1Br`, 38.5% (active). To `Cc1ccc(-c2nnc(C)c(N3CC(C)OC(C)C3)n2)cc1` (stereo not drawn) belongs 4.31% (inactive); to `O=C(C(=O)N1CCc2ccccc2C1)c1c[nH]c2ccccc12`, 3.61% (inactive); to `COc1cc(/C=C(\C#N)c2nc3ccccc3[nH]2)ccc1O`, 73.3% (active). As for `O=C(C1CCN(C2CCN(Cc3ccc4cc(F)ccc4n3)CC2)CC1)N1CCCC1`, the figure is 1% (inactive); as for `COc1ccc(NS(=O)(=O)c2ccc(C)c(C(=O)NCC(c3cccs3)N3CCOCC3)c2)cc1` (stereo not drawn), 1.17% (inactive). `CC1(C)O[C@H]2CC(=O)OCC23[C@H]2CC[C@@]4(C)[C@H](c5ccoc5)OC(=O)[C@H]5O[C@]54[C@]2(C)C(=O)C[C@@H]13` (stereo partly drawn): the inhibition was -1.16% (inactive). As to `COc1cc(/C=C(\C#N)c2nc3c(s2)CC(C)CC3)ccc1O` (stereo not drawn), the inhibition was 82% (active). To `CC(Oc1ccc(-c2ccccc2)c(F)c1)c1ccn(S(=O)(=O)c2cccc3ccccc23)n1` (stereo not drawn) belongs 3.61% (inactive); to `O=C(CC[C@H]1O[C@@H](n2ccc(=O)[nH]c2=O)[C@H](O)[C@@H]1O)N[C@H](Cc1ccccc1)C(=O)NCc1ccco1`, -1.91% (inactive). With `COc1ccc(CN2CN(C3CCCC3)CSC2=S)cc1`, the inhibition was -9.41% (inactive). As for `COc1ccc(C(C(=O)NC2CCCC2)N(CCCO)C(=O)Cn2nnc(-c3ccc(C)o3)n2)cc1` (stereo not drawn), the figure is -1.83% (inactive); as for `O=C(Nc1cc2c3c(c1)C1CCCC1CN3CC1CCCC21)c1ccc([N+](=O)[O-])cc1` (stereo not drawn), -4.37% (inactive). As for `O=C(COc1ccc2c(C(F)(F)F)cc(=O)oc2c1)Nc1ccc2c(c1)OCCO2`, the figure is 187% (active); as for `COc1ccc(C2COC(=O)C2=N)c(NC(=O)c2ccccc2)c1` (stereo not drawn), -4.82% (inactive); as for `CCC(=O)Nc1ccc2nn(-c3ccc(F)cc3)nc2c1`, -3.58% (inactive). To `CCOc1c(Br)cc(/C=C2\C(=O)N(CCC#N)N=C2C)cc1OC` belongs 2.79% (inactive); to `CCOC(=O)C1CCN(C(=O)CC2C(=O)N(Cc3ccccc3)C(C)c3nc4ccccc4n32)CC1` (stereo not drawn), 4.78% (inactive); to `CC1(C2CC2)NC(=O)N(CC(=O)N2CCN(c3ccccc3F)CC2)C1=O` (stereo not drawn), -0.85% (inactive).

On to `CCc1nc2ccc(C(=O)N(C)CCN(C)C)cn2c1N(CC)CCOC`, for which the inhibition is -0.82% (inactive). To `O=C(O)CC/C(=N\NC(=O)c1ccc(F)cc1)c1ccc(Br)cc1` belongs 51.7% (active); to `CC(C)(C)c1ccc(C(=O)N2CCC(C(=O)N3CCCCC3)CC2)cc1`, -2.5% (inactive).

With `CCCSc1nc2[nH]ncc2c(=O)[nH]1`, the inhibition was 0.78% (inactive). To `O=C(Cc1coc2ccc3ccccc3c12)NCc1cccs1` belongs -8.34% (inactive); to `C[C@H](CO)N1C[C@H](C)[C@@H](CN(C)C(=O)c2cnccn2)Oc2ncc(Br)cc2C1=O`, -0.87% (inactive). To `O=C(Nc1ccc(C2CC2(Cl)Cl)cc1)c1cccc([N+](=O)[O-])c1` (stereo not drawn) belongs -0.73% (inactive). As for `CC(C)C(=O)Nc1oc(-c2ccccc2)cc1C#N`, the figure is 5.77% (inactive); as for `CC(=O)c1cc(NC(=O)c2ccccc2)c(=O)oc1/C=C/N(C)C`, 55.4% (active).

For `Nc1c(-c2ccc(F)cc2)cnc2ncnn12`, the inhibition is 2.66% (inactive). For the molecule `Cc1cc(F)ccc1S(=O)(=O)Nc1ncnc2scc(-c3ccc(F)cc3)c12`, the inhibition is 0.77% (inactive).

For `CCc1c(O)nc(SCC(=O)Nc2ccccc2)n(C(C)CC)c1=O` (stereo not drawn), the inhibition is 2.98% (inactive). On to `O=C(CCC(=O)N1CCCC1)Nc1ccc([N+](=O)[O-])cc1`, for which the inhibition was -2.97% (inactive). To `Cc1cccc(N2C(=O)SC(SC(=Nc3ccccc3)Nc3ccccc3)C2=O)c1` (stereo not drawn) belongs -2.12% (inactive); to `COc1cc(CN(C)Cc2nc3cc(C(F)(F)F)ccc3c(=O)[nH]2)ccc1OC(F)F`, 5.3% (inactive). To `COC(=O)c1ccc(CN2CCN(CCCc3ccccc3)C(CCO)C2)cc1` (stereo not drawn) belongs -2.91% (inactive); to `CCc1ccc(CNC(=O)CCc2nc(-c3cccs3)no2)cc1`, 90.8% (active). To `O=C(Nc1ccc(Cl)c(Cl)c1)c1ccccc1NC(=O)C1CC=CCC1C(=O)O` (stereo not drawn) belongs -4.09% (inactive); to `O=C(O[C@H]1[C@H](Cc2ccccc2)NS(=O)(=O)[C@H]2C[C@@H]3C=C[C@]12O3)c1ccc([N+](=O)[O-])cc1`, 0.94% (inactive). For `C#CCOCCOCCOCCNc1nc(N2CCOCC2)nc(N2CCN(C(=O)[C@H](Cc3ccc(O)cc3)n3cc(CCO)nn3)CC2)n1`, the inhibition was -2.16% (inactive).

For `CSCCC(NS(=O)(=O)c1ccc(C)cc1)C(=O)N(C)CC(=O)Nc1ccccc1Br` (stereo not drawn), the inhibition was 1.95% (inactive). As for `Cc1nc(SCC(=O)NC2CCCCC2C)c(C#N)c(C)c1C` (stereo not drawn), the figure is 0.75% (inactive); as for `COc1ccc(NC2=CC(=S)NC(C)(C)C2)cc1`, 42.9% (active). As to `Cc1c(C(=O)NCCN2C(=O)S/C(=C\c3cccs3)C2=O)cccc1[N+](=O)[O-]`, the inhibition was -3.22% (inactive). As to `N#Cc1c(NC(=O)CCCN2C(=O)c3ccccc3C2=O)oc(-c2ccccc2)c1-c1ccccc1`, the inhibition is -3.56% (inactive). In the case of `COc1ccc(Nc2cc(Sc3ccc(OC)cc3)ncn2)cc1`, the inhibition was -0.7% (inactive). To `COc1ccc(NC(=O)CSc2nc3ccccc3c(=O)n2C)cc1` belongs 81.7% (active).

For `Cc1cccc(NS(=O)(=O)c2cccc(C(=O)NNC(=O)c3ccccc3O)c2)c1`, the inhibition was -6.82% (inactive). As for `O=C(Cc1ccccc1)Nc1c(C(=O)N2CCCCCC2)cnn1-c1ccccc1`, the inhibition is -1.5% (inactive). To `CC1COc2ccccc2N1S(=O)(=O)c1ccccc1` (stereo not drawn) belongs -12.8% (inactive); to `O=C(Nc1cccnc1)c1cc2cc(Br)ccc2oc1=O`, 5.43% (inactive).

With `CCOC(=O)[C@]12CCCC=C1N(CCC1=CCCCC1)C(=O)[C@H](CC(=O)N1CCN(C(=O)c3ccco3)CC1)C2`, the inhibition is -3.01% (inactive). As for `CC(NC(=O)C(=O)N/N=C/c1ccc(Cl)cc1)c1ccccc1` (stereo not drawn), the figure is -2.35% (inactive). As for `FC(F)(F)c1ccccc1Cc1c(-c2ccccc2)nc2c3ccccc3ccn12`, the figure is 3.57% (inactive). As for `Cc1cc(O)c(C(=O)/C=C/c2c(F)c(F)c(F)c(F)c2F)c(=O)o1`, the figure is 43.9% (active); as for `CCc1nc2c(=O)[nH]cnc2o1`, -0.47% (inactive); as for `COCc1cc(C)nc(Nc2cc(C)ccc2C)c1C#N`, 2.37% (inactive).

As to `COc1ccc(OC)c(CNC(=O)CCc2nc(-c3cccs3)no2)c1`, the inhibition is 2.31% (inactive). To `CCOc1cc(CNn2c(C)nnc2SCC(=O)NC(C)(C)C)ccc1OCC(=O)NC(C)(C)C` belongs 2.06% (inactive); to `C=CCC1=C/C(=C\c2c(N)n3nc(CC(=O)N4CCOCC4)sc3nc2=O)C=C(OC)C1=O`, 72.5% (active). To `CCCCCN(C(=O)CCC(=O)OCC(=O)NCc1ccc(OC)cc1)c1c(N)n(CCCC)c(=O)[nH]c1=O` belongs 4.14% (inactive); to `Cn1c2c(c(=O)n(C)c1=O)[C@@H]1c3c(ccc4ccccc34)OC[C@@H]1CO2`, 0.02% (inactive); to `Cc1cc(C(=O)CCC(=O)NNC(=O)c2ccccc2O)c(C)s1`, 36.4% (active).

Consider `COc1cc(N2CCCC2)c(OC)cc1/C=C(/C#N)c1cccc(Br)c1`, for which the inhibition is 40.3% (active). To `O=C(COC(=O)c1cc(=O)[nH]c2ccccc12)Nc1nc(-c2cccc(Br)c2)cs1` belongs 3.39% (inactive). To `CCN(CC(=O)Nc1ccc2c(c1)OCCO2)Cc1cc(=O)oc2cc(C)c(C)cc12` belongs 4.55% (inactive); to `Fc1ccc(-n2c(Cc3ccccc3)nnc2SCc2nc(-c3ccc(Cl)cc3)no2)cc1`, 5.36% (inactive); to `CCC(C)NC(=O)N[C@@H](CCSC)C(=O)O` (stereo partly drawn), -1.26% (inactive). As for `CCn1c(SCC(=O)Nc2ccc(Br)cc2)nc2sc3c(c2c1=O)CCN(C)C3`, the figure is 3.55% (inactive). For the molecule `CN1/C(=c2/s/c(=C3/C(=O)N(c4ccccc4)NC3=Nc3ccccc3)n(C)c2=O)C(C)(C)c2ccccc21`, the inhibition was 41.7% (active). To `CCOC(=O)N1CCN(S(=O)(=O)N2CCCC(C(=O)NCCCN3CCC(C)CC3)C2)CC1` (stereo not drawn) belongs 2.45% (inactive); to `C/C(=N\N=C(N)N)c1ccc(Cl)cc1`, -1.16% (inactive).
